Measurements reported in ChEMBL document CHEMBL1123797, “Antianaphylactic benzophenones and related compounds” (1987).

species: Cavia porcellus; assay: Inhibition of slow reacting substance of anaphylaxis (SRS-A) release from sensitized guinea pig chopped lung upon antigen challenge at 10 ug/mL; type: functional
Method in brief: (§1)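 Guinea pigs sensitized to ovalbumin; lungs taken 3 weeks later, perfused with Tyrode, chopped into 0.5-mm cubes. 100-mg aliquots in Tyrode were preincubated 5 min at 37 °C, then compound or Tyrode and ovalbumin (5 mg in 0.1 mL) were added. Incubation was 15 min at 37 °C with rocking, and supernatant was bioassayed. Unchallenged control gave spontaneous release. Values are % inhibition, mean of ≥4 samples; Student's t-test.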

First: Cc1ccc(O)c(/C(=N\O)c2ccc(Cl)cc2)c1
Second: Cc1ccc(O)c(/C(=N/O)c2ccc(Cl)cc2)c1
The Inhibition of the first is lower: 32% for the first, 40% for the second.

Going from `CCc1ccc(S(C)(=O)=O)c(C(=O)c2ccc(C)cc2)c1` to `CCc1ccc(S(C)(=O)=O)c(C(=O)c2ccc(Cl)cc2)c1`, the Inhibition rises from 11% to 17%.

Compared with `CCc1ccc(/C(=N/O)c2ccc(Cl)cc2)c(O)c1`, `CCc1ccc(/C(=N/O)c2ccc(F)cc2)c(O)c1` is higher in Inhibition: 0% for the first, 33% for the second.

Going from `CCc1ccc(C(O)c2ccc(F)cc2)c(O)c1` (configuration not stated) to `CCc1ccc(O)c(C(O)c2ccc(Cl)cc2)c1` (configuration not stated), the Inhibition falls from 34% to 5%.

Going from `CCCc1cccc(C(=O)c2ccc(Cl)cc2)c1O` to `CCc1cccc(C(=O)c2ccc(Cl)cc2)c1O`, the Inhibition rises from 0% to 2%.

Going from `Cc1cccc(/C(=N/O)c2ccc(Cl)cc2)c1O` to `Cc1ccc(/C(=N/O)c2ccc(Cl)cc2)c(O)c1`, the Inhibition falls from 52% to 0%.

First: O=C(c1ccccc1)c1ccccc1O
Second: Cc1ccc(O)c(C(=O)c2ccccc2)c1
The Inhibition of the first is lower: 0% for the first, 39% for the second.

First: CCc1cc([S+]([O-])c2ccc(C)cc2)c(O)cc1Cl (configuration not stated)
Second: CCc1ccc(O)c([S+]([O-])c2ccccc2)c1 (configuration not stated)
The Inhibition of the first is lower: 5% for the first, 36% for the second.

Compared with `CCc1ccc(C(=O)c2cccc(F)c2)c(O)c1`, `CCc1ccc(O)c(C(=O)c2cccc(Cl)c2)c1` is lower in Inhibition: 26% for the first, 0% for the second.

Going from `CCc1cc(CC)c(O)c(C(=O)c2ccc(Cl)cc2)c1` to `CCc1ccc(C(=O)c2ccc(Cl)cc2)c(O)c1`, the Inhibition falls from 38% to 8%.

Compared with `Cc1ccc(C(=O)c2ccc(F)cc2)c(O)c1`, `Cc1ccc(C(=O)c2ccc(Cl)cc2)c(O)c1` is lower in Inhibition: 10% for the first, 0% for the second.

Compared with `CCCc1cccc(C(=O)c2ccccc2)c1O`, `CCc1cccc(C(=O)c2ccccc2)c1O` is higher in Inhibition: 0% for the first, 37% for the second.

Compared with `CCc1ccc(O)c(C(=O)c2cccc3ccccc23)c1`, `CCc1ccc(O)c(C(=O)c2ccc3ccccc3c2)c1` is higher in Inhibition: 0% for the first, 2% for the second.

Going from `CCc1ccc(O)c(C(=O)c2ccc(F)cc2)c1` to `CCc1ccc(O)c(C(=O)c2ccc(Br)cc2)c1`, the Inhibition rises from 1% to 10%.

Going from `CCc1ccc([S+](C)[O-])c(C(=O)c2ccc(Cl)cc2)c1` (configuration not stated) to `CCc1ccc([S+](C)[O-])c(C(=O)c2ccc(F)cc2)c1` (configuration not stated), the Inhibition rises from 36% to 42%.

Going from `CC(=O)c1ccc(O)c(C(=O)c2ccc(Cl)cc2)c1` to `Cc1ccc(O)c(C(=O)c2ccc(Cl)cc2)c1`, the Inhibition falls from 49% to 46%.

Going from `CCCc1ccc(O)c(/C(=N/O)c2ccc(Cl)cc2)c1` to `CCCc1ccc(O)c(C(=O)c2ccc(Cl)cc2)c1`, the Inhibition falls from 8% to 0%.

Compared with `CCc1ccc(O)c(/C(=N/O)c2ccc(Cl)c(Cl)c2)c1`, `CCc1ccc(O)c(C(=O)c2ccc(Cl)c(Cl)c2)c1` is lower in Inhibition: 2% for the first, 0% for the second.

Compared with `CCCCc1ccc(O)c(C(=O)c2ccc(Cl)cc2)c1`, `C=C(c1ccc(Cl)cc1)c1cc(CC)ccc1O` is higher in Inhibition: 0% for the first, 3% for the second.

Going from `CCc1ccc(OC(C)=O)c(C(=O)c2ccc(Cl)cc2)c1` to `CCc1ccc(OC(C)=O)c(C(=O)c2ccc(C)cc2)c1`, the Inhibition rises from 28% to 49%.

Compared with `CCc1ccc(OC(=O)c2ccccc2)c(C(=O)c2ccc(Cl)cc2)c1`, `CCc1ccc(C(=O)O)c(C(=O)c2ccc(Cl)cc2)c1` is lower in Inhibition: 71% for the first, 20% for the second.

`CCc1ccc(OC)c(C(=O)c2ccncc2)c1` and `CCc1ccc(O)c(C(=O)c2ccncc2)c1` are the same in Inhibition: 0% for the first, 0% for the second.

First: CCc1ccc(O)c(C(=O)c2ccco2)c1
Second: CCc1ccc(O)c(C(=O)c2ccccn2)c1
The Inhibition of the first is higher: 32% for the first, 30% for the second.

First: CCc1ccc(O)c(C(O)c2ccccc2)c1 (configuration not stated)
Second: CCc1ccc(O)c(Sc2ccccc2)c1
The Inhibition of the first is higher: 37% for the first, 0% for the second.

Compared with `CCc1ccc(C(=O)c2ccc(F)cc2)c(OC(C)=O)c1`, `CCc1ccc(SC)c(C(=O)c2ccc(F)cc2)c1` is higher in Inhibition: 9% for the first, 31% for the second.

Going from `C=C(c1ccccc1)c1cc(CC)ccc1O` to `CCc1ccc(O)c(C(=O)c2ccccc2Cl)c1`, the Inhibition falls from 24% to 14%.

Going from `CCc1ccc(O)c(Cc2ccc(Cl)cc2)c1` to `CCc1ccc(O)c(Cc2ccc(C)cc2)c1`, the Inhibition falls from 39% to 0%.

Going from `CCc1ccc(SC)c(C(O)c2ccc(Cl)cc2)c1` (configuration not stated) to `CCc1ccc(OC)c(C(OC)c2ccc(Cl)cc2)c1` (configuration not stated), the Inhibition rises from 11% to 32%.

Going from `CCc1ccc(OC)c(C(O)c2ccc(C)cc2)c1` (configuration not stated) to `CCc1ccc(O)c(C(O)c2ccc([N+](=O)[O-])cc2)c1` (configuration not stated), the Inhibition rises from 28% to 33%.

Going from `CCc1ccc(O)c(Sc2ccc(Cl)cc2)c1` to `CCc1ccc(O)c(C(=O)c2ccc(Cl)cc2Cl)c1`, the Inhibition falls from 31% to 0%.

Compared with `CCc1ccc(O)c(C(=O)c2cccc(C#N)c2)c1`, `CCc1ccc(O)c(C(=O)c2cccnc2)c1` is higher in Inhibition: 21% for the first, 27% for the second.

Going from `CCc1ccc(O)c(C(=O)c2ccc(C)cc2)c1` to `CCc1ccc(SC)c(C(=O)c2ccc(C)cc2)c1`, the Inhibition falls from 76% to 32%.

First: CCc1ccc(Cc2ccc(F)cc2)c(O)c1
Second: C=C(c1ccc(F)cc1)c1ccc(CC)cc1O
The Inhibition of the first is higher: 34% for the first, 32% for the second.

Compared with `CCc1ccc(O)c(C(=O)c2ccc(C)s2)c1`, `CCc1ccc(O)c(C(=O)c2ccc(Cl)s2)c1` is lower in Inhibition: 28% for the first, 21% for the second.

First: Cc1cccc(C(=O)c2ccccc2)c1O
Second: CCc1cccc(/C(=N/O)c2ccccc2)c1O
The Inhibition of the first is lower: 0% for the first, 13% for the second.

Going from `CCc1ccc(O)c(C(=O)c2ccc([N+](=O)[O-])cc2)c1` to `CCc1ccc(S(C)(=O)=O)c(C(=O)c2ccc(F)cc2)c1`, the Inhibition rises from 5% to 27%.

`CCc1ccc(O)c(/C(=N/O)c2ccc(Cl)cc2Cl)c1` and `O=C(c1ccc(Cl)cc1)c1ccccc1O` are the same in Inhibition: 0% for the first, 0% for the second.

First: CCc1ccc(SC)c(C(=O)c2ccccc2)c1
Second: CCc1ccc(S(C)(=O)=O)c(C(=O)c2ccccc2)c1
The Inhibition of the first is higher: 52% for the first, 35% for the second.

`CCc1ccc(OC)c(C(=O)c2cc[n+]([O-])cc2)c1` and `CCc1ccc(OC)c(C(=O)c2ccccn2)c1` are the same in Inhibition: 0% for the first, 0% for the second.

species: Cavia porcellus; assay: Inhibition of histamine release from sensitized guinea pig chopped lung upon antigen challenge at 10 ug/mL.; type: functional; method in brief: as §1

Going from `Cc1ccc(O)c(/C(=N\O)c2ccc(Cl)cc2)c1` to `Cc1ccc(O)c(/C(=N/O)c2ccc(Cl)cc2)c1`, the Inhibition rises from 25% to 59%.

Compared with `CCc1ccc(C(O)c2ccc(F)cc2)c(O)c1` (configuration not stated), `CCc1ccc(O)c(C(O)c2ccc([N+](=O)[O-])cc2)c1` (configuration not stated) is lower in Inhibition: 5% for the first, 0% for the second.

Going from `Cc1cccc(/C(=N/O)c2ccc(Cl)cc2)c1O` to `Cc1ccc(O)c(C(=O)c2ccc(Cl)cc2)c1`, the Inhibition falls from 52% to 0%.

First: CCc1cc(CC)c(O)c(C(=O)c2ccc(Cl)cc2)c1
Second: CCc1ccc([S+](C)[O-])c(C(=O)c2ccc(Cl)cc2)c1 (configuration not stated)
The Inhibition of the first is higher: 9% for the first, 1% for the second.

Compared with `Cc1ccc(O)c(C(=O)c2ccccc2)c1`, `CCc1cccc(C(=O)c2ccccc2)c1O` is higher in Inhibition: 78% for the first, 92% for the second.

First: CC(=O)c1ccc(O)c(C(=O)c2ccc(Cl)cc2)c1
Second: CCc1ccc(O)c(C(=O)c2ccc(C)cc2)c1
The Inhibition of the first is higher: 61% for the first, 53% for the second.

Compared with `CCc1ccc(OC(=O)c2ccccc2)c(C(=O)c2ccc(Cl)cc2)c1`, `CCc1ccc(OC(C)=O)c(C(=O)c2ccc(C)cc2)c1` is lower in Inhibition: 32% for the first, 9% for the second.

Compared with `CCc1ccc(O)c(C(=O)c2ccco2)c1`, `CCc1ccc(O)c(C(=O)c2ccccn2)c1` is higher in Inhibition: 0% for the first, 5% for the second.

Going from `CCc1ccc(O)c(C(O)c2ccccc2)c1` (configuration not stated) to `CCc1ccc(O)c([S+]([O-])c2ccccc2)c1` (configuration not stated), the Inhibition rises from 7% to 36%.

First: CCc1ccc(O)c(Cc2ccc(Cl)cc2)c1
Second: CCc1ccc(Cc2ccc(F)cc2)c(O)c1
The Inhibition of the first is lower: 17% for the first, 33% for the second.

Going from `CCc1ccc(O)c(Sc2ccc(Cl)cc2)c1` to `CCc1ccc(OC)c(C(OC)c2ccc(Cl)cc2)c1` (configuration not stated), the Inhibition falls from 31% to 22%.

Going from `CCc1ccc(/C(=N/O)c2ccc(F)cc2)c(O)c1` to `C=C(c1ccc(F)cc1)c1ccc(CC)cc1O`, the Inhibition falls from 46% to 0%.

Going from `CCc1ccc([S+](C)[O-])c(C(=O)c2ccc(F)cc2)c1` (configuration not stated) to `CCc1ccc(SC)c(C(=O)c2ccc(F)cc2)c1`, the Inhibition rises from 9% to 14%.

First: CCc1ccc(SC)c(C(=O)c2ccccc2)c1
Second: CCc1ccc(S(C)(=O)=O)c(C(=O)c2ccccc2)c1
The Inhibition of the first is higher: 19% for the first, 13% for the second.

Molecule `CCc1ccc(SC)c(C(=O)c2ccc(C)cc2)c1` has an Inhibition of 0%.
